Data set [1] addresses T1, Amyloid-beta precursor protein (Homo sapiens, UniProt P05067). Put plainly: Inhibition of Cu2+ induced amyloid beta (1 to 42 residues) (unknown origin) aggregation at 25 uM by thioflavin-T fluorescence method relative to control.
The target in data set [2] is T2, Amine oxidase [flavin-containing] A (Homo sapiens, UniProt P21397).
T2 sequence (P21397 whole entry): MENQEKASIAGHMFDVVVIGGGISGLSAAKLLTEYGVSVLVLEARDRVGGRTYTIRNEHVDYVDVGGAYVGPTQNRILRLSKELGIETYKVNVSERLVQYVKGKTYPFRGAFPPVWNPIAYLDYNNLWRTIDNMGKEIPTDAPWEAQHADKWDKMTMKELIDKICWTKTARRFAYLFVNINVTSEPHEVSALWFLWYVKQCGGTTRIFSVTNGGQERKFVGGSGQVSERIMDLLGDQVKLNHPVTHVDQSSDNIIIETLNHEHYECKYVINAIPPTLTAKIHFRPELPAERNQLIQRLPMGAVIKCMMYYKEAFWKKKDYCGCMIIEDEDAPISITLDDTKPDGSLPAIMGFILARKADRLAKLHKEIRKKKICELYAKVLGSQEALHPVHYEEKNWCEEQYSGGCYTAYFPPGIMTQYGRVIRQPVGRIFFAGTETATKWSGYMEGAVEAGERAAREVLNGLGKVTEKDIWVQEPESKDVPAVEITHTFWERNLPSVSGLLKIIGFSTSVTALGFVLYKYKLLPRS
As to the kind of experiment: Inhibition of human recombinant MAO-A by multimode plate reader assay.

The target in data set [3] is T3, Acetylcholinesterase (Rattus norvegicus, UniProt P37136).
T3 sequence (P37136 whole entry): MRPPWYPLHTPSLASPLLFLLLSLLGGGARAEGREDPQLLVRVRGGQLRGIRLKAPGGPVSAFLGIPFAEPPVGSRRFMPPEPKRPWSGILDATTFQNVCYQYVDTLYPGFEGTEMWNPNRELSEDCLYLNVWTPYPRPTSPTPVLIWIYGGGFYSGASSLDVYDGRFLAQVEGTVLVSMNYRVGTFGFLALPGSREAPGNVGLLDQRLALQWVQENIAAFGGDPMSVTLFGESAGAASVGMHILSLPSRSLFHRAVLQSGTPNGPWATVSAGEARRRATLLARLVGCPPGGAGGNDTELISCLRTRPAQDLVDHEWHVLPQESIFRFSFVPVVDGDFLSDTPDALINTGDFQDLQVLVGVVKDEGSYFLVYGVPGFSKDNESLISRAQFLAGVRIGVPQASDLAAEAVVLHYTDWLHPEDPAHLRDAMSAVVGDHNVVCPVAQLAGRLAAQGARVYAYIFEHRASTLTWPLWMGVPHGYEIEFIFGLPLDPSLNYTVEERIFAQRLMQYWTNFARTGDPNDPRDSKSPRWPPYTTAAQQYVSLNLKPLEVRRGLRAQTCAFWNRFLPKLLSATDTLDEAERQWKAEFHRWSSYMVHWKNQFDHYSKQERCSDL
As to the kind of experiment: Inhibition of rat cortex homogenate acetylcholinesterase by Ellman's method.

Data set [4] can be described thus: Metal chelating activity assessed as compound-Cu2+ complex formation by measuring maximum absorption wavelength shifted from 444 nm to 460 nm by UV-Visible spectrophotometry. The essentials: (§1)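 UV-vis spectra recorded from 200 to 600 nm on a multimode reader. Metals tested as CuCl2, FeSO4, ZnCl2 and AlCl3.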
In data set [5] the target is T1, Amyloid-beta precursor protein. Put plainly: Disaggregation of Cu2+ induced amyloid beta (1 to 42 residues) (unknown origin) aggregation at 25 uM by thioflavin-T fluorescence method relative to control.
The species named for the next data set is Homo sapiens. As to the kind of experiment: Selectivity index, ratio of IC50 for recombinant human MAO-A to IC50 for recombinant human MAO-B. The essentials: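 Selectivity index taken as IC50(hMAO-A)/IC50(hMAO-B). IC50 values are mean ± SEM from three experiments.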
Data set [6] in a line: Antioxidant activity of compound assessed as trolox equivalent antioxidant capacity by ORAC-FL assay. The data set is classed as functional.
A short description of data set [7]: Acute toxicity in KM mouse assessed as mortality upto 1000 mg/kg,po administered as single dose measured for 14 days. The data set is classed as organism-based. The following applies: in vivo, 336 h, time 14 day.
The target in data set [8] is Acetylcholinesterase (Electrophorus electricus) (UniProt O42275). Put plainly: Mixed type inhibition of electric eel AChE assessed as decrease in Vmax by reciprocal Lineweaver-Burk plot analysis. The following applies: dose 0.5-2 µM.
For a further data set, the target named is Butyrylcholinesterase (Rattus norvegicus, UniProt Q9JKC1). Put plainly: Inhibition of rat serum BuChE by Ellman's method. (In general: DTNB colorimetry detects thiols as they appear.)
The test system of a further data set is Mus musculus. Put plainly: Antialzheimer activity in scopolamine-induced po dosed KM mouse model of memory impairment assessed as increase in latency time treated for 7 days followed by training trial at 1 hr post dose and subsequent scopolamine challenge at 30 mins post training trial and measured post last dose by step-down passive avoidance test. Type of data set: functional, organism-based. As to conditions: dose 2.3-20.4 mg/kg, time 7.0 day. The procedure, abridged: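 Mice orally dosed at 2.3, 6.8 and 20.4 mg/kg, with donepezil 5.0 mg/kg p.o. as positive control, 1 h before training trial. Scopolamine 3 mg/kg i.p. given 30 min later. Training trial uses a 0.5 mA, 2 s foot shock on stepping down from the block. Step-down latency is measured as the test trial 24 h after training. n = 10 per group.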

Data set [9] in a line: Metal chelating activity assessed as compound Fe2+ complex formation by UV-Visible spectrophotometry. The procedure, abridged:
as §1

Data set [10] concerns PC-12. As to the kind of experiment: Neuroprotective activity against H2O2-induced cytotoxicity in rat PC12 cells assessed as increase in cell viability by MTT assay. Type of data set: functional, cell-based. The essentials: (§2)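 PC12 cells exposed to 100 μM H2O2, with or without compound. Viability read by MTT reduction relative to control. Trolox 100 μM is the reference.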
For orientation: Tetrazolium dyes change colour on reduction, which living cells bring about.

Data set [11] concerns PC-12. Put plainly: Neuroprotective activity against H2O2-induced cytotoxicity in rat PC12 cells assessed as increase in cell viability at 10 uM by MTT assay. The data set is classed as functional. The essentials:
as §2

The target of data set [12] is T1, Amyloid-beta precursor protein. Put plainly: Disaggregation of self-induced amyloid beta (1 to 42) (unknown origin) at 25 uM measured by Thioflavin T based fluorometric assay relative to control.
For data set [13], the system named is PC-12. As to the kind of experiment: Neuroprotective activity against H2O2-induced cytotoxicity in rat PC12 cells assessed as increase in cell viability at 1 uM by MTT assay. Type of data set: functional. The procedure, abridged:
as §2

Data set [14] can be described thus: Metal chelating activity assessed as compound Zn2+ complex formation by UV-Visible spectrophotometry. The essentials: as §1
Data set [15] can be described thus: Acute toxicity in KM mouse assessed as abnormal behavior upto 1000 mg/kg, po administered as single dose measured for 14 days. The data set is classed as organism-based. The following applies: in vivo, 336 h, time 14 day. The procedure, abridged:
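Kunming mice, n = 10 per group, fasted overnight with free access to water, given one oral dose of 67.5, 125, 250, 500 or 1000 mg/kg. Housed on a 12 h light/dark cycle at 20–22 °C, 40–70% relative humidity. Abnormal behaviour and mortality observed continuously for the first 4 h, intermittently over the next 24 h, then occasionally to 14 days.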

In data set [16] the target is Acetylcholinesterase (Electrophorus electricus, UniProt O42275). As to the kind of experiment: Mixed type inhibition of electric eel AChE by reciprocal Lineweaver-Burk plot analysis.
Data set [17] in a line: Metal chelating activity assessed as compound-Al3+ complex formation by measuring maximum absorption wavelength shifted from 444 nm to 468 nm by UV-Visible spectrophotometry. The essentials: as §1

Activity calls are given as the source filed them. The calls are words filed in the database; no cut-off is given here.

T1 sequence (P05067 whole entry, the tested form may be a part): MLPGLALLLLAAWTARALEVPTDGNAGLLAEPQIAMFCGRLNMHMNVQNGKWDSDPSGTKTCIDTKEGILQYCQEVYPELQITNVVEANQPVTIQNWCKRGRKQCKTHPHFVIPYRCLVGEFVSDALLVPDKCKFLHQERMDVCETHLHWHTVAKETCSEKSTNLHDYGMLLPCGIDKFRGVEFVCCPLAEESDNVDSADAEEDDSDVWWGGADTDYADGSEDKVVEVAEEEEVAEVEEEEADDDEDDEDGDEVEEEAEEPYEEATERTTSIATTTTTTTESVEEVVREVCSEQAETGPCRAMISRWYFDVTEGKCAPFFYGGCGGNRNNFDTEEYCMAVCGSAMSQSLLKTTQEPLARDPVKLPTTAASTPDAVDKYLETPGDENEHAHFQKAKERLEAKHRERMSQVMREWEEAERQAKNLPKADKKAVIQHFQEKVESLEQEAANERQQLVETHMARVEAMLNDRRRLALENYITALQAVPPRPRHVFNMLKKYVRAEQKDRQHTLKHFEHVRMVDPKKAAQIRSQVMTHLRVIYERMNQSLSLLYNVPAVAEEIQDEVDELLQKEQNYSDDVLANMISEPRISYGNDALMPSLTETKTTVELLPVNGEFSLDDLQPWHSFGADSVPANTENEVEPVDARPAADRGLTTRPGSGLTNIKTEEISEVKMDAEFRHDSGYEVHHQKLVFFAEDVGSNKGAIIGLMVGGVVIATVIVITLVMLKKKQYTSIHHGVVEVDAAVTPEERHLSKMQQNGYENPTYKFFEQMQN
Acetylcholinesterase (Electrophorus electricus, UniProt O42275), sequence (O42275 whole entry): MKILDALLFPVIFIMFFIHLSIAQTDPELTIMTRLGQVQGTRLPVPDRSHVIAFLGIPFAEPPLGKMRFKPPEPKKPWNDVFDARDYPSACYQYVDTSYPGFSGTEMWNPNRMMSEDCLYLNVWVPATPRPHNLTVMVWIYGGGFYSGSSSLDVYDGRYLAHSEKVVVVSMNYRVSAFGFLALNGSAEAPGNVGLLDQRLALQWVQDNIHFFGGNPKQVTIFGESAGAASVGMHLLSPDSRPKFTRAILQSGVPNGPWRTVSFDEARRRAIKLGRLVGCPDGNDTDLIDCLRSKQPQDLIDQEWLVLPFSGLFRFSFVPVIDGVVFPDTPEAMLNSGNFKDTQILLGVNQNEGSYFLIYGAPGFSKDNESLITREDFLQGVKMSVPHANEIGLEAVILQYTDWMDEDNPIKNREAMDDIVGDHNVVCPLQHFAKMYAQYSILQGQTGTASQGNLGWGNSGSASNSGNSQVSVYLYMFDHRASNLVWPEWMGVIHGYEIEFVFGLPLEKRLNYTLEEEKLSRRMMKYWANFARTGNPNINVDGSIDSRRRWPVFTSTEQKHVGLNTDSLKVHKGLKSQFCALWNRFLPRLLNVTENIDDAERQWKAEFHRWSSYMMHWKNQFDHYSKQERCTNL
Acetylcholinesterase (Electrophorus electricus), sequence (O42275 24-633 limits assumed): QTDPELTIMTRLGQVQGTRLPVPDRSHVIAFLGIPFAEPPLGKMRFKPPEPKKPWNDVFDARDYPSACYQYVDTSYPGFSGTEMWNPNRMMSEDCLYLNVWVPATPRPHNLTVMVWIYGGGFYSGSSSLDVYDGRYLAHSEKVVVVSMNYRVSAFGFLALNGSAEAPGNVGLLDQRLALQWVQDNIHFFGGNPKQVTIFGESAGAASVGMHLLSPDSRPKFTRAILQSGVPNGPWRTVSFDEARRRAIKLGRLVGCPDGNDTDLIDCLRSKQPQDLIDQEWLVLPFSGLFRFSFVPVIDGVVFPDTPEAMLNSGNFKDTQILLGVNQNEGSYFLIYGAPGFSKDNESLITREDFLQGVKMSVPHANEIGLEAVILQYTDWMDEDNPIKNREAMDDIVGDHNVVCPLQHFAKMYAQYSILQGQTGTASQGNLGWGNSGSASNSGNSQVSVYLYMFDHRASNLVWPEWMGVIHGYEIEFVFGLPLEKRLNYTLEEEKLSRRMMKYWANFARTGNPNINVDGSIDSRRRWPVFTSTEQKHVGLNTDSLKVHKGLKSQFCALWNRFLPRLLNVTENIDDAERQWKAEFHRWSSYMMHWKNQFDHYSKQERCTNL
Butyrylcholinesterase, sequence (Q9JKC1 whole entry): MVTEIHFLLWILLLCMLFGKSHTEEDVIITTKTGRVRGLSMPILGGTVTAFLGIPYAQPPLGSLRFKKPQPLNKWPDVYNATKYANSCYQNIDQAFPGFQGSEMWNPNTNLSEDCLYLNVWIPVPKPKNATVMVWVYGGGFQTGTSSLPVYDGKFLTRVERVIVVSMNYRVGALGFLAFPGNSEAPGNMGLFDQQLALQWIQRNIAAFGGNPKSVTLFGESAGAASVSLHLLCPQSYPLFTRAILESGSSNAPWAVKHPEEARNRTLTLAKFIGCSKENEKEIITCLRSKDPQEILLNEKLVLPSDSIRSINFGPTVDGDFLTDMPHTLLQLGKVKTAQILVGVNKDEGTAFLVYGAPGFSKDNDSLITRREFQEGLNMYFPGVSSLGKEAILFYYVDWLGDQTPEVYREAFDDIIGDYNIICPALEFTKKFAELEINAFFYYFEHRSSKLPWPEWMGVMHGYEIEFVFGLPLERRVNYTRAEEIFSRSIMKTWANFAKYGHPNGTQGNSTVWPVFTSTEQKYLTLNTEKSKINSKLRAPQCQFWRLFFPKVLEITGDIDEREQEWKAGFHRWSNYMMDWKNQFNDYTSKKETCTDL

With `CCN(CCCCOc1ccc(C(=O)/C=C/c2ccc(N(C)C)cc2)c(O)c1)Cc1ccccc1N(C)C`, the inhibition in [1] was 95.3%. The IC50 in data set [2] is 18.4 µM; against Acetylcholinesterase [3], 0.13 µM; against Butyrylcholinesterase, 236 µM. Besides, the result in data set [4] and in data set [17] was Active. Moreover, the Activity is 88.1% in [5]; 2.1 in [6]; “Non-Toxic” in data set [7]; “Dose-Dependent Effect” in the data set with Mus musculus; “Dose-Dependent Effect” in the data set with PC-12 [10]; 88.1% in the data set on PC-12 [11]. For the same compound, the Activity was 95.1% in data set [12], 70.9% with PC-12 [13] and “Non-Toxic” in [15]. In the data set filed under Homo sapiens, the Selectivity Index was 18.4. Also, the inhibition entry in [8] is “Active”. For the same compound, the outcome in data set [9] and in data set [14] was inactive. The compound also registered a Ki on Acetylcholinesterase [16] of 0.5 µM.

For orientation: inhibition means the relative decrease from the control value, in per cent. As usually defined, the IC50 is the concentration at which inhibition is half-maximal. The term Ki denotes a dissociation constant, usually derived from enzyme kinetics or from competition with a known ligand. Read a high Ki as weaker binding.

The values are drawn from ChEMBL document CHEMBL4813970, “Design, synthesis and evaluation of novel dimethylamino chalcone-O-alkylamines derivatives as potential multifunctional agents against Alzheimer's disease” (Eur J Med Chem, 2021).
